Mdm2-MdmX inh: disrupts the human Mdm2-MdmX interaction | O15151+Q00987 | SaOS-2 split-luciferase Mdm2/MdmX complementation, luminescence | inhibition, % at 8 µM | hit rate 3% among 330,000 | AID 485346;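 active means inhibition of at least 50% at 8 µM in the primary screen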
aSyn UTR inh: MLPCN primary screen, SNCA 5' untranslated region; alpha-synuclein 5'UTR reporter, inhibitor activity; inhibition, % (tested at 7.5 µM); hit rate 0.82% among 300,000; in the data active means inhibition above about 60%; inconclusive means no clear call, values can overlap the other calls;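 further: H4 neuroglioblastoma cells stably carrying SNCA 5'UTR luciferase fusion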
CSC inhib: blocks cancer stem cells; cancer stem cell-like cells viability, luminescence; inhibition, % at 7.5 µM; hit rate 1.1% among 300,000; AID 2717; in the data active means inhibition above about 75%; inconclusive means no clear call, values can overlap the other calls; tested in HMLE shEcad cells
T cruzi repl: T. cruzi replication inhibition. T. cruzi beta-gal in NIH3T3, luminescence, 90 h. inhibition, % (no concentration beside the values). hit rate 1.4% among 300,000;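 active means mean inhibition across valid replicates above about 55%, limit read from the data; inconclusive means mean below that limit but half or more replicates reach it; inactive means mean below it, under half of replicates reach it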;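 further: signal also drops with host cell toxicity which is not excluded here; higher percent means less beta-gal luminescence so fewer parasites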
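Assay system: NIH/3T3 host cells with β-galactosidase reporter T. cruzi; input: 5,000 host fibroblasts per well; compound: single 50 nL compound addition per well in DMSO; timing: ≥90 h infection period, 3 h prior cell attachment; measured by: GalScreen β-gal luminescence, detergent lysis, 60 min; evaluation: percent inhibition of parasite-derived β-gal signal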
SKKanGAS inh: SKKanGAS growth inhibition; S. pyogenes SKKanGAS, kanamycin growth, BacTiter-Glo, 6 h; inhibition, % at 7.5 µM; hit rate 1.3% among 300,000;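 active means mean replicate score, as percent of positive control median, at least 50; inconclusive means mean below 50 but one replicate at or above 50; inactive means mean and every replicate below 50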;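 further: strain carries kanamycin resistance gene driven by streptokinase promoter and grows in 40 µg/ml kanamycin; loss of luminescence reflects streptokinase promoter inhibition or plain growth inhibition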
Mdm2-MdmX conf: human Mdm2/MdmX binding inhibition, confirmed | shares compounds with Mdm2-MdmX inh | hit rate 55% among 10,000 | luminescent assay | inhibition, % at 8 µM; in the data active means inhibition above about 40%
FLuc counter: counter-screen for Mdm2/MdmX inhibitors: full-length luciferase | shares compounds with Mdm2-MdmX inh | SaOS-2 full-length luciferase counterscreen, luminescence | inhibition, % at 8 µM | hit rate 77% among 6,200 | AID 504607;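 active means mean inhibition at 8 µM reaching about 37%, which flags the compound as non-specific, limit read from the data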;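 further: p53-null SaOS-2 cells with luciferase driven by a doxycycline-inducible promoter; compound on cells about two nights before reading with doxycycline added after day one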
A number is an active result; n = inactive; u = inconclusive; x = no result given. An excerpt weighted towards active compounds, which were near 5.4% of everything screened.

SMILES	Mdm2-MdmX inh	aSyn UTR inh	CSC inhib	T cruzi repl	SKKanGAS inh	Mdm2-MdmX conf	FLuc counter
C[C@]12CC[C@H](O)C[C@H]1CC[C@@H]1[C@@H]2C[C@@H](O)[C@]2(C)[C@@H](C3=CC(=O)OC3)CC[C@]12O	73	x	84	x	x	73	n
O=C1CC(N2CCC(n3c(=O)[nH]c4ccccc43)CC2)C(=O)N1c1ccc(F)cc1 (stereo not drawn)	n	n	n	n	n	x	x
COc1ccccc1OCCCn1cc(C(=O)c2ccco2)c2ccccc21	n	n	n	n	n	x	x
Cc1ccccc1-[n+]1c(-c2ccccc2)cc(-c2ccccc2)cc1-c1ccccc1	88	n	n	n	n	88	n
CCCCCn1c(=O)c(C(=O)Nc2cc(C)ccn2)c(O)c2ccccc21	n	n	n	n	n	x	x
O=C1NC(=O)C(=Cc2cn(CCOc3ccc4c(c3)OCO4)c3ccccc23)C(=O)N1	59	n	n	n	n	n	x
CC(=O)OC1(c2ccccc2)CCN(C2CCCCC2)CC1C (stereo not drawn)	n	n	n	n	n	x	x
CC(=O)c1c(C)n(Cc2ccccc2Cl)c2ccc(O)cc12	52	n	n	n	n	n	110
Cc1ccc(C(=O)N[C@@H](C)CN2C3=NC[C@@H](Cc4ccccc4)N3C[C@H]2Cc2ccc(O)cc2)cc1Br	69	n	n	n	n	n	x
COC(=O)C1=C(c2ccccc2OCc2ccccc2)C[C@@H]2CC[C@H]1N2C(=O)NCCOc1ccccc1Cl	n	x	n	x	x	x	x
C=CCn1c(O)c(C(CC)=NCc2ccc3c(c2)OCO3)c(=O)[nH]c1=O	55	n	n	n	n	n	x
COC(=O)C1=C(c2ccccc2)C[C@@H]2CC[C@H]1N2C(=O)N1CCC(C)CC1	n	n	n	n	n	x	x
C=C1C[C@@H]2[C@H](CC[C@]3(C)C(=O)CC[C@@H]23)[C@@]2(C)C=CC(=O)C=C12	x	n	n	n	n	x	x
COC(=O)C1=C(c2cc3ccccc3s2)C[C@@H]2CC[C@H]1N2C(=O)NC1CCCCC1	n	n	n	n	n	x	x
CC(=O)OC(C)(C)/C=C/C(=O)[C@](C)(O)C1[C@H](O)C[C@@]2(C)C3CC=C4C(C[C@H](O)C(=O)C4(C)C)[C@]3(C)C(=O)C[C@]12C (stereo partly drawn)	100	x	n	x	x	100	n
COc1ccc(-[n+]2c(-c3ccccc3)cc(-c3ccc(C)cc3)cc2-c2ccccc2)cc1	80	n	n	61	n	91	49
CCCCCn1c(=O)c(C(=O)Nc2cnccn2)c(O)c2ccccc21	52	98	n	n	81	48	51
O=C1/C(=C\c2ccccc2)C2OCC=C3CN4CCC56c7ccccc7N1C5C2C3CC46 (stereo not drawn)	71	n	n	n	n	51	70
CC(=O)N1CCC(N2CCCC(C(=O)c3cccc(Cl)c3)C2)CC1 (stereo not drawn)	n	n	n	n	n	x	x
CN(C)CCN=Cc1c(O)n(CCC2=CCCCC2)c(=O)[nH]c1=O	n	n	n	n	n	x	x
c1ccc2c(c1)Sc1ccccc1N2CC1CN2CCC1CC2 (stereo not drawn)	75	n	n	n	n	44	84
O=C1NC(=O)C(=Cc2ccc(-c3ccc(Cl)cc3)o2)C(=O)N1	53	n	n	n	n	n	x
CCN(CC)c1ccc(CNCCc2ccccc2F)cc1	54	n	n	n	n	48	61
CCCCCn1c(=O)c(C(=O)NCc2ccc(Cl)cc2)c(O)c2ccccc21	n	n	n	n	n	x	x
Cc1ccc(C(=O)N[C@@H](C)CN2C3=NC[C@H](Cc4ccccc4)N3C[C@H]2Cc2ccc(O)cc2)cc1Br	98	n	n	n	n	58	57
SMILES	Mdm2-MdmX inh	aSyn UTR inh	CSC inhib	T cruzi repl	SKKanGAS inh	Mdm2-MdmX conf	FLuc counter
COc1ccccc1-n1c(-c2ccccc2)nc2ccccc2c1=O	n	n	x	n	n	x	x
O=C(O)c1ccc(-[n+]2c(-c3ccccc3)cc(-c3ccccc3)cc2-c2ccccc2)cc1	n	n	n	n	n	x	x
Clc1ccc2c(c1)C(OC1CN3CCC1CC3)c1ccccc1CS2 (stereo not drawn)	64	n	n	n	n	n	61
C[C@H]1CCC/C=C/C2C[C@H](O)CC2[C@H](O)/C=C/C(=O)O1 (stereo partly drawn)	100	100	113	n	n	99	51
CC(=O)O[C@H]1[C@H]2O[C@]23[C@@H]2CC[C@]4(O)C[C@@H](O)CC[C@]4(C)C2CC[C@]3(C)[C@H]1c1ccc(=O)oc1 (stereo partly drawn)	85	x	105	x	x	64	48
CC1CCCCN1Cc1c[nH]c2ccccc12 (stereo not drawn)	n	n	n	n	n	x	x
CCOC(=O)CC(NC(=O)C(Cc1ccc(N(CCCl)CCCl)cc1)NC(C)=O)C(=O)OCC (stereo not drawn)	81	n	n	n	n	57	n
COc1cc(C2c3cc4c(cc3CC3COC(=O)C32)OCO4)cc(OC)c1OC (stereo not drawn)	61	x	x	x	x	54	98
COCCCNC(=O)c1c(N)n(Cc2ccco2)c2nc3ccccc3nc12	n	n	n	n	n	x	x
O=c1c2ccccc2nc(/C=C\c2ccccc2[N+](=O)[O-])n1-c1ccccc1O	n	n	n	n	n	x	x
Cc1ccc(S(=O)(=O)c2nc(-c3ccccc3Cl)oc2N(C)C2CCN(C)CC2)cc1	72	x	n	x	x	n	x
COC(=O)C1=C(c2ccc(F)cc2OCc2ccccc2)C[C@@H]2CC[C@H]1N2C(=O)N1CCCCC1	n	x	n	x	x	x	x
COc1c(C)cc(C(=O)C2CCCN(Cc3ccccn3)C2)cc1C (stereo not drawn)	n	n	n	n	n	x	x
COc1cccc(CC(=O)N(C)C2CCCN(Cc3ccccc3F)C2)c1 (stereo not drawn)	n	n	n	n	n	x	x
CCOC(=O)C1(CCOc2ccccc2)CCN(C2Cc3ccccc3C2)CC1	n	n	n	n	n	x	x
CCCCCCn1c(=O)c(C(=O)Nc2cccc(C)n2)c(O)c2ccccc21	n	n	n	n	n	x	x
C[C@H]1CCC[C@H](O)CCCCCc2cc(O)cc(O)c2C(=O)O1	n	n	n	n	n	x	x
NC(=O)c1cn(C2OC(CO)C(O)C2O)c2ncnc(N)c12 (stereo not drawn)	100	106	n	57	n	99	n

Screens: PubChem BioAssay, several laboratories
